Series [1] can be described thus: melting temperature; fluorescence melt of hairpins on a sequencing array, two-state fit, raised by 9.35 °C to match UV melts. To be noted: sodium 0.088 M. Summed up:
(§1)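 Folding enthalpy and melting temperature were estimated with bootstrapped two-state fits and combined across four replicates by inverse-variance weighting, with fitted temperatures raised by 9.35 °C to match UV melts. The data were Cy3 fluorescence of library hairpins, with annealed Cy3 and quencher oligos, on a sequenced MiSeq flow cell in 50 mM Na-HEPES pH 8.0, 25 mM NaCl, imaged in 2.5 °C steps up to 60 °C and normalised to pre-quench Cy3 and control constructs.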

Series [2] in a line: folding enthalpy; higher = less favourable; fluorescence melt of hairpins on a sequencing array, two-state fit. Particulars: sodium 0.088 M. Summed up: as §1

The text below walks through data of the array DNA melting data of Ke et al. (doi:10.1101/2024.01.08.574731).

Take GCAGACGGAAACATCCGC ((.((.(....).)).)): in series [1], the Tm is 26.5 °C. In addition, the folding enthalpy in series [2] is -13.3 kcal/mol.
GCAGACGGAAACGCCTGC ((((.((....)).)))): the Tm in series [1] amounted to 56 °C. Further, the folding enthalpy in series [2] is -51.1 kcal/mol.
Consider GCAGACGGAAACGTCCAC (..((((....))))..), for which the Tm in series [1] came to 32.1 °C. Moreover, the folding enthalpy in series [2] was -9.46 kcal/mol.
The corresponding values for GCAGACTCGAAAGAGTGC (((..(((....)))))) are 43.4 °C and -16 kcal/mol.
Turning to GCAGAGCGAAAGCCCGGC ((.(.((....)).).)), the Tm in series [1] was determined as 44.8 °C. Moreover, the folding enthalpy in series [2] is -17.9 kcal/mol.
Take GCAGAGCGAAAGCTCAGC ((.((((....)))).)): in series [1], the Tm is 64.8 °C. Besides, the folding enthalpy in series [2] is -20.4 kcal/mol.
The matching figures for GCAGAGCGAAAGCTCCGC ((.((((....)))).)): 61.1 °C and -16.8 kcal/mol.
The matching figures for GCAGAGGGAAACCTCCAC (..((((....))))..): 25.4 °C and -13.7 kcal/mol.
The matching figures for GCAGAGGGAAACCTCTGC (((((((....))))))): 67.9 °C and -46.2 kcal/mol.
Consider GCAGCAGGAAACCGCTGC (((((.(....).))))), for which, in series [1], the Tm is 58.1 °C. In addition, the folding enthalpy in series [2] is -41.3 kcal/mol.
With GCAGCAGGAAACTGCCAC (..((((....))))..), the Tm in series [1] was 31.6 °C. Moreover, the folding enthalpy in series [2] is -11 kcal/mol.
On to GCAGCATCGAAAGATTGC (((..(((....)))))), for which the Tm in series [1] was determined as 33.9 °C. Further, the folding enthalpy in series [2] is -16.9 kcal/mol.
Regarding GCAGCCACGAAAGTGTGC (((..(((....)))))), in series [1], the Tm is 40.2 °C. Further, in series [2], the folding enthalpy was -12.5 kcal/mol.
For the sequence GCAGCCGAAAGGCACTGC ((((((....)))..))), in series [1], the Tm was 45.4 °C. The folding enthalpy in series [2] is -13.7 kcal/mol.
The matching figures for GCAGCCGAAAGGCATGC ((((((....))).))): 62 °C and -19.6 kcal/mol.
Regarding GCAGCCGAAAGGCGATGC ((((((....)))..))), in series [1], the Tm is 53.2 °C. Further, in series [2], the folding enthalpy is -14.2 kcal/mol.
The corresponding values for GCAGCCGAAAGGCGTGC ((((((....))).))) are 65 °C and -16.5 kcal/mol.
Consider GCAGCCGAAAGGCGTTGC ((((((....)))..))), for which the Tm in series [1] worked out at 53.3 °C. Also, the folding enthalpy in series [2] is -13.8 kcal/mol.
Consider GCAGCGCGAAAGCACAGC ((.(.((....)).).)), for which, in series [1], the Tm is 43.8 °C. In addition, in series [2], the folding enthalpy is -19.9 kcal/mol.
GCAGCGCGAAAGCAGTGC (((..((....))..))): in series [1], the Tm was 52.8 °C. The folding enthalpy in series [2] was -18.1 kcal/mol.
Regarding GCAGCGCGAAAGCGTCGC ((..(((....)))..)), the Tm in series [1] is 57.1 °C. Moreover, the folding enthalpy in series [2] is -17.5 kcal/mol.
As for GCAGCGCGAAAGCTCAGC ((.(.((....)).).)), the Tm in series [1] was determined as 39.9 °C. The folding enthalpy in series [2] was -10.6 kcal/mol.
Consider GCAGCGCGAAAGCTTTGC (((..((....))..))), for which the Tm in series [1] turned out to be 37.4 °C. Further, the folding enthalpy in series [2] was -16.7 kcal/mol.
The matching figures for GCAGCGGGAAACTGCTGC (((((.(....).))))): 66 °C and -43.1 kcal/mol.
The corresponding values for GCAGCTACGAAAGTATGC (((..(((....)))))) are 36.1 °C and -15 kcal/mol.
The matching figures for GCAGCTCGAAAGAGATGC (((.(((....))).))): 68.6 °C and -42.1 kcal/mol.
As to GCAGCTGGAAACAGCCGC ((.((((....)))).)), in series [1], the Tm stood at 50.6 °C. In series [2], the folding enthalpy is -29.3 kcal/mol.
The corresponding values for GCAGGACGAAAGTCGTGC (((.(((....))).))) are 62.6 °C and -42.8 kcal/mol.
The matching figures for GCAGGAGGAAACTCCCGC ((.((((....)))).)): 45.8 °C and -24.1 kcal/mol.
Consider GCAGGATCGAAAGATTGC (((..(((....)))))), for which the Tm in series [1] came out at 31.4 °C. Also, the folding enthalpy in series [2] was -19.8 kcal/mol.
The corresponding values for GCAGGCCGAAAGGCTGC (((.(((....)))))) are 67.3 °C and -22.2 kcal/mol.
With GCAGGCGAAAGCCAATGC ((((((....)))..))), the Tm in series [1] was 49.1 °C. In series [2], the folding enthalpy is -15.5 kcal/mol.
For GCAGGCGAAAGCCCATGC ((((((....)))..))), the Tm in series [1] worked out at 41.4 °C. Also, the folding enthalpy in series [2] is -13.2 kcal/mol.
The corresponding values for GCAGGCGAAAGCCCTGC ((((((....))).))) are 65.6 °C and -19.2 kcal/mol.
The matching figures for GCAGGCGAAAGCCGTGC ((((((....))).))): 62.8 °C and -17.1 kcal/mol.
For GCAGGCGAAAGCCTATGC ((((((....)))..))), the Tm in series [1] worked out at 47.6 °C. Besides, the folding enthalpy in series [2] is -13.9 kcal/mol.
